Compound activity deposited in PubChem BioAssay by Broad Institute.
Shown are actives, neighbours in structure and some others; about 3.4% of the full set was active somewhere.
E-sel inducer: induces E-selectin expression in human endothelial cells; 260,000 compounds, 0.37% hits; HUVEC E-selectin immunofluorescence imaging; normalized: neutral wells 0, TNF-alpha wells 100; AID 686992; activation, % at 7.58 µM; P16581;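 active = mean E-selectin-positive cell signal at least 10% of the positive control, reached in at least 60% of replicates, without over 20% cell loss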
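Read-out basis: % PE-positive cells; Test system: HUVEC primary endothelial cells; Technique: immunofluorescence imaging; Dosing: single-point compound dose.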
SIRT5 inh: blocks human SIRT5 desuccinylation of peptide | Purified SirT5, succinyl-peptide AMC, trypsin-coupled fluorescence | inhibition, % at 15 µM | 330,000 compounds, 1.1% hits; in the data active = inhibition above about 15%
Target sequence (Q9NXA8 whole entry, looked up): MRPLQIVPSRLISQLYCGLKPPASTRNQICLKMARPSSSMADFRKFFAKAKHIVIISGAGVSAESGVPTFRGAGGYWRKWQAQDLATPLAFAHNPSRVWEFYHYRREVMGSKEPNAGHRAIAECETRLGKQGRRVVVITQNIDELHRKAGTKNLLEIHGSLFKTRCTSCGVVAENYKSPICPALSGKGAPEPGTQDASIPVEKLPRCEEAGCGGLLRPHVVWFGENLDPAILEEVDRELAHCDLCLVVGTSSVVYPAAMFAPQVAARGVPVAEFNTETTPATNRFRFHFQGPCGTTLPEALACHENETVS
rRNA inh HTS: inhibitors of bacterial rRNA selective over humanized ribosomes; 350,000 compounds, 1.6% hits; GFP signal change (wild-type ribosome), % (concentration not given with the values); E. coli WT GFP vs humanized-ribosome RFP mutants, fluorescence, 24 h; active compounds read low; DMSO median 0, no signal -100;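 active = significant combined selectivity score with lowered wild-type GFP, culture density cut under 30%, mutant RFP and density less affected; inactive = any of these conditions unmet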
AF4-AF9 inh: blocks AF4 peptide binding to human AF9. AlphaScreen, biotin-AF4 peptide binding to FLAG-AF9. AID 651704. inhibition, % at 10 µM. 350,000 compounds, 0.47% hits. P42568;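 active = every replicate reaching a set inhibition limit, whatever the replicate mean, cut at about 25% in these data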;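 note: 0% = plate neutral control median and 100% = total signal loss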
S100A4 inh HTS: S100A4-myosin IIA interaction inhibition | 360,000 compounds, 0.14% hits | inhibition, % at 10.7 µM | S100A4/TAMRA-MyoIIA peptide fluorescence polarization;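 active = mean inhibition of at least 70% across replicates, with every replicate also reaching that level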
Target sequence (P26447 whole entry, looked up): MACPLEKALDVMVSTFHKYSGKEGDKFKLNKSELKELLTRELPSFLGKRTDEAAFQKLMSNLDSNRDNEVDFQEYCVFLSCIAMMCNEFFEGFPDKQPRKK
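Assay system: human S100A4 monomer with TAMRA-labelled myosin IIA peptide / Buffer or medium: Calcium-containing HEPES buffer, pH 7.2 / Reagent: TAMRA-labelled myosin IIA heavy-chain peptide probe, 5 nM / Compound: one dose per compound / Timing: polarization read 5 min after assay mix addition, stable 5–60 min / Benchmarks: neutral control DMSO, positive control TFP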
ERAP1 inh: inhibitors of human ERAP1 aminopeptidase; recombinant ERAP1, Leu-AMC fluorescence, 60 min; Q9NZ08; inhibition, % at 10.7 µM; 340,000 compounds, 0.15% hits;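 active = mean replicate inhibition of at least 30%, or all replicates individually reaching that 30% level; inactive = mean below 30% and not every replicate reaching it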;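 note: 0% = neutral control wells and 100% = L-leucinethiol positive control wells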
* hit, by the source's call; . = no result given; ! = a repeat was not active.

SMILES	E-sel inducer	SIRT5 inh	rRNA inh HTS	AF4-AF9 inh	S100A4 inh HTS	ERAP1 inh
COC(=O)C(C)Oc1cc(OC(C)C(=O)OC)c2c(-c3ccccc3)cc(=O)oc2c1 (centres undefined)	0	0	-24*	-2	1	-1
CS(=O)(=O)N1CC2(C1)[C@H](c1ccccc1)[C@H](CO)N2Cc1ccccn1	0	-1	2	-2	15	-5
Cc1ccccc1S(=O)(=O)NCC[C@H]1CC[C@H](NC(=O)C2CCOCC2)[C@@H](CO)O1	0	-2	2	-2	-20	-2
O=C(CCCN1C(=O)/C(=C\c2ccccc2)SC1=S)N1CCOCC1	0	0	-21*	16	0	7
Cc1ccc(S(=O)(=O)N2[C@@H](c3ccc(Br)cc3)C(C(=O)O)=CC[C@H]2c2ccc(C(C)C)cc2)cc1	0	15*	-23*	-3	1	.
N/C(=N\OC(=O)COc1ccc(Cl)cc1)c1ccc(Cl)cc1	.	-1	17	-9	-7	0
COc1ccc(S(=O)(=O)Cc2ccc(C(=O)N3CCN(c4cc(Cl)ccc4C)CC3)o2)cc1	.	.	-17*	-3	1	.
COc1ccccc1N1CCN(C(=O)CSc2nc3ccccc3nc2N2CCCCC2)CC1	0	4	0	4	-11	-2
Cc1ccc(NC(=S)Nc2ccc3cn[nH]c3c2)c(C)c1	7	-1	-26*	2	-1	-2
COc1ccc2c3c(n(C)c2c1)[C@H](CO)N(Cc1ccccc1F)CC31CCN(C(C)=O)CC1	0	.	3	5	.	.
C[C@@H]1CN([C@@H](C)CO)C(=O)c2cc(NS(=O)(=O)c3cccs3)ccc2O[C@@H]1CN(C)Cc1ccc(Cl)c(Cl)c1	0	18*	-21	-12	-4	1
C[C@H](O)[C@@H]1CN2CCc3c([nH]c4c(-c5ccccc5)cccc34)[C@@H]2C[C@@H]1N(C)C(=O)Nc1ccccc1	0	2	-34	.	-26	-1
O=C(c1ccc(F)cc1)N1CC(=O)N2[C@H](C1)[C@@H](c1ccc(C#CCC3CCCC3)cc1)[C@@H]2CO	0	-3	6	-3	7	3
CC(C)(C)c1ccc(C(=O)NC(CC(=O)O)c2ccc(OC3CCCC3)cc2)cc1 (centres undefined)	0	4	0	-2	3	1
CCOC(=O)C1=NOC(COc2ccccc2C=O)C1 (centres undefined)	.	23*	17	0	3	-2
C[C@@H]1COCn2nncc2CC[C@H](Cc2cccc(Cl)c2)C(=O)N1	.	.	6	.	.	.
CCCNC(=O)N1[C@@H]2c3ccc(-c4cccc(F)c4)c(=O)n3C[C@H]1[C@H](CO)[C@H]2C(=O)NC1CCC1	0	-30	3	1	3	2
Cc1ccc(C(=O)NNC(=O)c2ccc3ccccc3c2O)cc1	.	-1	-27*	-9	-7	-2
C[C@H](CO)N1C[C@H](C)[C@H](CN(C)Cc2ccc(C(F)(F)F)cc2)Oc2ccc(NC(=O)CCC(F)(F)F)cc2C1=O	-12	7	1	-6	-1	2
Cc1cccc(CSCC(=O)N2CCN(S(=O)(=O)c3ccccc3C#N)CC2)c1	0	.	-16*	3	-2	-1
CN1OC[C@@H]2CN(Cc3ccc4c(c3)OCO4)[C@H](c3ccc(N4CCCCC4)cc3)C[C@@H]21	0	0	-12	33*	-19	-7
CNCCC(Oc1ccccc1OC)c1ccccc1 (centres undefined)	0	22*	.	2	-1	-3
C[C@H]1CN([C@@H](C)CO)S(=O)(=O)c2ccc(-c3ccncc3)cc2O[C@@H]1CN(C)C(=O)C1CCC1	1	.	1	.	.	.
O=C(O)C1=C[C@H](c2coc3ccccc3c2=O)C[C@H](OCCCCO)O1	1	16*!	18	-2	9	3
COc1ccc(NC(=O)N(C)C[C@@H]2Oc3ccc(NC(=O)Nc4ccc(C(F)(F)F)cc4)cc3C(=O)N([C@@H](C)CO)C[C@@H]2C)cc1	0	.	1	.	.	.
SMILES	E-sel inducer	SIRT5 inh	rRNA inh HTS	AF4-AF9 inh	S100A4 inh HTS	ERAP1 inh
O=C(CN1CCOCC1)N[C@@H]1CC[C@H](CCNC(=O)C2CCCCC2)O[C@H]1CO	0	15*	-2	-2	-3	-3
O=C(Nc1ccc(-c2ccccc2)cc1)[C@H]1[C@H](CO)[C@H]2Cn3c(cccc3=O)[C@H]2N1CC1CCCCC1	4	102*	2	0	.	.
COc1ccccc1NC(=O)N1CCCCN2[C@H](CO)[C@@H](c3ccc(C#Cc4ccccc4)cc3)[C@H]2C1	-1	-2	-34	7	9	0
CCN(CC)C(=O)COc1ccc2c(-c3ccc(OC)cc3)cc(=O)oc2c1	.	0	-22*	-2	-3	1
COc1ccc(-n2cnc3cc([N+](=O)[O-])ccc32)cc1	6	0	-3	-3	-2	-3
COc1ccccc1C(=O)COC(=O)CN1C(=O)NC2(CCCC2)C1=O	-2	1	9	-1	93*	-1
COc1ccc(CN2C[C@@H](O)COC[C@H]3O[C@H](CC(=O)NCCN4CCCC4)CC[C@@H]32)cc1	0	21*	5	8	-8	-3
CCCNC(=O)Nc1ccc2c(c1)OC[C@@H](C)N(CCC(F)(F)F)C[C@@H](C)[C@@H](OC)CN(C)C2=O	0	9	0	-1	7	.
O=C(O)CCCN1C(=O)/C(=C\c2ccco2)SC1=S	.	7	2	-3	-23	6
Cc1nn(C)cc1NC(=O)C[C@H]1CC[C@@H]2[C@H](COc3ccc(NC(=O)Nc4cccc(Cl)c4)cc3C(=O)N2C)O1	0	-8	-4	2	1	1
O=C(C[C@H]1CC[C@H]2[C@@H](COC[C@@H](O)CN2C(=O)Nc2ccc(C(F)(F)F)cc2)O1)NCCc1ccncc1	0	2	-60	-1	4	0
CCOc1ccc(NC(=S)NNC(=S)Nc2cccc(C(F)(F)F)c2)cc1	19	-5	-28*	.	-4	1
C[C@H](CO)N1C[C@H](C)[C@H](CN(C)C(=O)c2cc(-c3ccccc3)on2)OCc2cnnn2CCCC1=O	0	18*!	6	1	2	-6
